The target in assay [1] is T1, Tyrosine-protein phosphatase non-receptor type 11 (Homo sapiens) (UniProt Q06124).
T1 sequence (whole entry): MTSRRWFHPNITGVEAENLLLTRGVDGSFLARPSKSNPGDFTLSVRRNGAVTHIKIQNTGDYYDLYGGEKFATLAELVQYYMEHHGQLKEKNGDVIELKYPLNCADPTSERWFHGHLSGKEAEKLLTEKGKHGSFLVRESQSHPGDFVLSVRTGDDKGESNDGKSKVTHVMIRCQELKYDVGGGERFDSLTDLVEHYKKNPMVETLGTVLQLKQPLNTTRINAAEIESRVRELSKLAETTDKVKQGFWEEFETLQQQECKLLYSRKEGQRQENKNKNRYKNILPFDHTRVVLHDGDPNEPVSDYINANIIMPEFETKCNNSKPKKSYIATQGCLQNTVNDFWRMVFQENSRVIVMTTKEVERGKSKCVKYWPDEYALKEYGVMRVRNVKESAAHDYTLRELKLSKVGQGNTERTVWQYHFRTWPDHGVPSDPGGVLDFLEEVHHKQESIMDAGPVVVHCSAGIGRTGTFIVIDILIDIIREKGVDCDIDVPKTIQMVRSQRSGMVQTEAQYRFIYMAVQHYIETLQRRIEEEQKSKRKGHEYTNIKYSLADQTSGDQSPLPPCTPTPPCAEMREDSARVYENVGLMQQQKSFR
Put plainly: Inhibition of SHP2 (unknown origin) using pNPP as substrate at 25 uM relative to control.

In assay [2] the target is Receptor-type tyrosine-protein phosphatase F (Homo sapiens) (UniProt P10586). Put plainly: Inhibition of LAR (unknown origin) using pNPP as substrate at 25 uM relative to control.
The species named for another assay is Homo sapiens. In words: Selectivity ratio of IC50 for TCPTP (unknown origin) to IC50 for recombinant PTP1B (unknown origin). The method, boiled down:
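Ratio of TCPTP to PTP1B IC50. Both enzymes (PTP1B at 30 nM recombinant) assayed with 2 mM pNPP, 1 mM DTT, 1 mM EDTA, pH 6.5, 30 min at 37 °C, NaOH stop, A405; IC50 by logit method, triplicate for PTP1B.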

Assay [3] has as its target Tyrosine-protein phosphatase non-receptor type 6 (Homo sapiens) (UniProt P29350). Put plainly: Inhibition of SHP1 (unknown origin) using pNPP as substrate at 25 uM relative to control.
Assay [4] deals with T2, Tyrosine-protein phosphatase non-receptor type 2 (Homo sapiens) (UniProt P17706).
T2 sequence (whole entry): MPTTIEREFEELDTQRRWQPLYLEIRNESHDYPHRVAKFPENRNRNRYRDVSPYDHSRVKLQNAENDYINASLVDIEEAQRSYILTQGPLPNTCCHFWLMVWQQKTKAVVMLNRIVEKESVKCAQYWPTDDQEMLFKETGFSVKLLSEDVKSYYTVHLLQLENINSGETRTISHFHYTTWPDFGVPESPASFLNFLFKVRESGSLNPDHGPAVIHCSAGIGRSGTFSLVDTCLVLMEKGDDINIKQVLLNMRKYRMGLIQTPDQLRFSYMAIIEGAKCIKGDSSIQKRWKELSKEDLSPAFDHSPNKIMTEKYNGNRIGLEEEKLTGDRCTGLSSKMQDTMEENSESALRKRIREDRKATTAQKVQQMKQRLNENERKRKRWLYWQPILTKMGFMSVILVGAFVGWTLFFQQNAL
Put plainly: Inhibition of TCPTP (unknown origin) assessed as pNPP hydrolysis at 25 uM after 30 mins relative to control.

In assay [5] the target is T3, Tyrosine-protein phosphatase non-receptor type 1 (Homo sapiens) (UniProt P18031).
T3 sequence (whole entry): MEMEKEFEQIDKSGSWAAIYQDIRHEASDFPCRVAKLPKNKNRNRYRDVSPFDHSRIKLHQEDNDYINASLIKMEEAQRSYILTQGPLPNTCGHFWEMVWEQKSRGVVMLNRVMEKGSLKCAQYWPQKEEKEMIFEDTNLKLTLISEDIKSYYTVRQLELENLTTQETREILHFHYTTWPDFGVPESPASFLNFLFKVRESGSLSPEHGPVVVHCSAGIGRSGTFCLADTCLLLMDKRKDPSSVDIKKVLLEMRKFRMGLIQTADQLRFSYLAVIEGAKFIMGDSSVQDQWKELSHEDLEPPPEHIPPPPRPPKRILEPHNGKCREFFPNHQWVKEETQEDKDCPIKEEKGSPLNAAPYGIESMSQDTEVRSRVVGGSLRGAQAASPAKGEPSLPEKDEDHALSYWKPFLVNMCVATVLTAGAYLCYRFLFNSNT
Put plainly: Competitive inhibition of recombinant PTP1B (unknown origin) assessed as pNPP hydrolysis at 0.1 to 0.8 uM after 30 mins by Lineweaver-Burk plot analysis. The method, boiled down: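 Kinetics in 100 µL of 50 mM MOPS pH 6.5 with 30 nM recombinant PTP1B. pNPP in 2-fold dilutions from 64 mM, inhibitor at 0.1–0.8 µM (0 as reference). Km and Vmax from Michaelis–Menten fits; mechanism judged by Lineweaver–Burk double-reciprocal plots.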

In a further assay the test system is CHO. Put plainly: Inhibition of PTP1B in CHO cells transfected with human insulin receptor-beta assessed as increase in insulin-mediated tyrosine phosphorylation of insulin receptor-beta at 25 to 50 uM preincubated for 4 hrs followed by insulin stimulation measured after 10 mins by Western blot analysis. In kind it is cell-based. Conditions: Cricetulus griseus. The method, boiled down: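 CHO cells in F12/10% FBS transfected 8 h with 2 µg human IR plasmid, reseeded and grown 24 h at 37 °C, 5% CO2. Serum-starved 2 h, compound 4 h, then 10 nM insulin 10 min. Lysates (Triton/HEPES pH 7.4 buffer) run on SDS-PAGE, blotted with PY-20 and β-actin.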

Active and inactive are the calls of the source. No cut-off for these calls is given here. Where only a bound is given, the exact number is not on record here.

Sequence of Receptor-type tyrosine-protein phosphatase F (Homo sapiens) (P10586 whole entry): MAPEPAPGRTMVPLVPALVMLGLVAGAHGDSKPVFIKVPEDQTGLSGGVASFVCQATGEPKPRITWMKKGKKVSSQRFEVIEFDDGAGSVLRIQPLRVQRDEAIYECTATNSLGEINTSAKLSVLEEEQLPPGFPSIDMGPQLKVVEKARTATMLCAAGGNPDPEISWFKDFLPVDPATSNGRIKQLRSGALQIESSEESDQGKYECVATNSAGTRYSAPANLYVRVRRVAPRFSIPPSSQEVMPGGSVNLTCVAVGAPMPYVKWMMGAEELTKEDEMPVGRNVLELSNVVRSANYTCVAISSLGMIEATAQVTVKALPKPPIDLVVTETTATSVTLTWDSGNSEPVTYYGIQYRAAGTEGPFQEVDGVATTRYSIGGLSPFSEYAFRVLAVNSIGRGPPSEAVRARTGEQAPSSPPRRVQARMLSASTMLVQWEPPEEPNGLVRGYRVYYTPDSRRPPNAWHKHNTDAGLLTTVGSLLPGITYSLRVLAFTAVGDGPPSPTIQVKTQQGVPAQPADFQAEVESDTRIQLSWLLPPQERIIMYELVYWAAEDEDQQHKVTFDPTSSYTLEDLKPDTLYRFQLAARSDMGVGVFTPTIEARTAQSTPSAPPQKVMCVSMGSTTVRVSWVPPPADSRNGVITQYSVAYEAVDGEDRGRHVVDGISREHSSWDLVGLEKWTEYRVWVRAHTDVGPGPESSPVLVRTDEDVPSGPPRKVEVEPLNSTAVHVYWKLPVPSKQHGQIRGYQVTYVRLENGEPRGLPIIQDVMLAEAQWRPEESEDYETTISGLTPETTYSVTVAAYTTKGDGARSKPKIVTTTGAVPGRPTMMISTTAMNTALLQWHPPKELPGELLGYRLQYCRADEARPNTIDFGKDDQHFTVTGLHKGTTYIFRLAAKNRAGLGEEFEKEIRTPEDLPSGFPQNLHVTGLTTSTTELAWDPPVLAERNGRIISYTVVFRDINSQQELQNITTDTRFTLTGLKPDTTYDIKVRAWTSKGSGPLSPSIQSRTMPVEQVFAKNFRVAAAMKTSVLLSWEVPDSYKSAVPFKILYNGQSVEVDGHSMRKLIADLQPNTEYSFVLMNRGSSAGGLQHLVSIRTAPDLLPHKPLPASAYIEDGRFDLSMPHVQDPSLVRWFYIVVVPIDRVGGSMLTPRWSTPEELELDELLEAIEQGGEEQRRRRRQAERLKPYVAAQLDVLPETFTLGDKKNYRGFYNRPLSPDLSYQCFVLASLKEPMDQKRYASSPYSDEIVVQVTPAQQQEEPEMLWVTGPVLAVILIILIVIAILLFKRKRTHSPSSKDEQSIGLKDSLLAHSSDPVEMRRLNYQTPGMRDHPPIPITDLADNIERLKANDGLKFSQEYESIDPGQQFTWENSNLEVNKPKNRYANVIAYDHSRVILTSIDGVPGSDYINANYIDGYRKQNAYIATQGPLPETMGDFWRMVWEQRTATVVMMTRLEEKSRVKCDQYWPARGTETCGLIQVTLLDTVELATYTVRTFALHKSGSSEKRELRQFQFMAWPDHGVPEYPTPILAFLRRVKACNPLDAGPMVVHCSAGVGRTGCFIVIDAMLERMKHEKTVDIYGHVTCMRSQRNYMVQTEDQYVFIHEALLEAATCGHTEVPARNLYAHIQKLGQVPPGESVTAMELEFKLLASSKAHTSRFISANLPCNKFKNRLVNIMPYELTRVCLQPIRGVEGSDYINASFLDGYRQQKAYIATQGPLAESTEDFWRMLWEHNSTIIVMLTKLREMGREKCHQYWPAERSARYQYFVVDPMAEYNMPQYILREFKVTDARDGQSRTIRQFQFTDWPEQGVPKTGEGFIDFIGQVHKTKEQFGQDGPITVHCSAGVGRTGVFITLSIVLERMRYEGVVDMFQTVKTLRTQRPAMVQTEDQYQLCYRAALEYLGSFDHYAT
Sequence of Tyrosine-protein phosphatase non-receptor type 6 (Homo sapiens) (P29350 whole entry): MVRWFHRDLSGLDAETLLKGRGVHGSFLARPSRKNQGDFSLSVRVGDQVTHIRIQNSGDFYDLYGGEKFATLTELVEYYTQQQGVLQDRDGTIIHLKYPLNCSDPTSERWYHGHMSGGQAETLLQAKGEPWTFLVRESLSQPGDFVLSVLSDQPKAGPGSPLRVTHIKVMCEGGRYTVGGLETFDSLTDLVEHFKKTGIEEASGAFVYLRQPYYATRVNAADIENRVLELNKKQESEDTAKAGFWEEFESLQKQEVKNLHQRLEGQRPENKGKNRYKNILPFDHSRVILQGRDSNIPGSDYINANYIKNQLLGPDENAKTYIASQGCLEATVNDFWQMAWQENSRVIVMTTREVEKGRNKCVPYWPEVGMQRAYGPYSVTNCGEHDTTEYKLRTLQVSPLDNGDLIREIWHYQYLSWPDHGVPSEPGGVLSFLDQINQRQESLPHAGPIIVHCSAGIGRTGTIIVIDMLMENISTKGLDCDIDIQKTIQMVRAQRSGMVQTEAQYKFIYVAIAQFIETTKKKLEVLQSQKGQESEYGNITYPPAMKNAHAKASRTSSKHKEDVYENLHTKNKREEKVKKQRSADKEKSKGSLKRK

A word on the inhibition: it is the share of the control response that was lost under treatment. Regarding `CCOc1cc(NS(C)(=O)=O)c(OCC)cc1CNC(=O)Nc1ccc(Br)cc1`, the inhibition in assay [1] and in assay [2] was below 50% each time. In addition, in the assay listed under Homo sapiens, the Ratio IC50 was 6.

Take `CCOc1cc(NS(C)(=O)=O)c(OCC)cc1CNC(=O)Nc1ccc(C)cc1`: the inhibition in assay [3], in assay [1] and in assay [2] was below 50% in each case. For the same compound, the Ratio IC50 in the assay listed under Homo sapiens turned out to be 16.

For the compound `CCOc1cc(NS(C)(=O)=O)c(OCC)cc1CNC(=O)Nc1ccc(OC)cc1`, the inhibition in assay [4], in assay [1] and in assay [2] was below 50% throughout. Besides, the inhibition result (in assay [5]; in the assay on CHO) was “Active” each time. The Ratio IC50 in the assay filed under Homo sapiens was above 120.

The values are drawn from ChEMBL document CHEMBL3593243, “Discovery of novel, potent, selective and cellular active ADC type PTP1B inhibitors via fragment-docking-oriented de novel design” (Bioorg Med Chem, 2015).
